Results collected from several papers.
Target: MAP kinase-interacting serine/threonine-protein kinase 2 (MKNK2, Homo sapiens, UniProt Q9HBH9)

`N#Cc1ccc(NC(=O)Nc2ccccc2)cc1` gave a remaining binding of 46% (cell-free assay; competition with immobilised ligand; 25 µM).
`COc1ccc2oc(-c3ccc4nc(N)oc4c3)c/c(=N\c3ccccc3NC(=O)CCN)c2c1` has a remaining binding of 93% (binding; 1 µM).
With `C1=C/COCc2cc(ccc2OCCN2CCCC2)Nc2nccc(n2)-c2cccc(c2)COC/1` the remaining binding was 59% (binding; 0.1 µM).
The inhibition of `C=CC(=O)N1CCC([C@@H]2CCNc3c(C(N)=O)c(-c4ccc(Oc5ccccc5)cc4)nn32)CC1` is reported as 22% (enzyme activity; inhibitor; 1 µM).
`Cc1ccc(NC(=O)c2ccnc(C(F)(F)F)c2)cc1-c1cc(OCCO)nc(N2CCOCC2)c1` has a remaining binding of 79% (binding; competition with immobilised ligand; 1 µM).
`CCCCC(=O)Nc1ccc(-c2ccc3ncn(CCC)c(=O)c3c2)cn1` gave a remaining binding of 100% (binding; competition with immobilised ligand; 0.5 µM).
For `CO[C@@H]1[C@H](N(C)C(=O)c2ccccc2)C[C@H]2O[C@]1(C)n1c3ccccc3c3c4c(c5c6ccccc6n2c5c31)C(=O)NC4`, the inhibition was 30% (enzyme activity; inhibitor; 1 µM).
For `CN1CCN(C(=O)c2ccc(NC(=O)Nc3ccc(N(C)c4ccnc(Nc5ccc(CS(C)(=O)=O)cc5)n4)cc3)cc2)CC1`, the remaining binding was 4.2% (binding; competition with immobilised ligand; 1 µM).
With `CC(C)S(=O)(=O)c1ccc2nccc(Nc3ccc4sc(C5CCCC5)nc4c3)c2c1` the activity vs control was 101% (enzyme activity; inhibitor; 1 µM).
